Source: ChEMBL document CHEMBL1926598, “Synthesis, anti-inflammatory activity and ulcerogenic liability of novel nitric oxide donating/chalcone hybrids” (Bioorg Med Chem, 2012)

Tests used:
[1] = system: Rattus norvegicus; experiment: Antiinflammatory activity in albino rat assessed as inhibition of carrageenan-induced paw edema at 100 mg/kg, po administered 30 mins prior to challenge measured after 1 hr relative to untreated control; assay type: functional
Summary of the method: (§1)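 Adult male albino rats (120–140 g), groups of four, fasted 24 h with water allowed. Test compound suspended in 0.5% w/v CMC in water, given orally at 100 mg/kg; controls received CMC alone. After 30 min, 0.1 mL of 1% carrageenan in saline injected subplantar into right hind paw, saline into left. Paw thickness measured by caliper; % inhibition = [(VR−VL)control − (VR−VL)treated]/(VR−VL)control ×100; one-way ANOVA versus control.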

[2] = system: Rattus norvegicus; experiment: Antiinflammatory activity in albino rat assessed as inhibition of carrageenan-induced paw edema at 100 mg/kg, po administered 30 mins prior to challenge measured after 2 hrs relative to untreated control; assay type: functional; summary of the method: as §1
[3] = system: Rattus norvegicus; experiment: Antiinflammatory activity in albino rat assessed as inhibition of carrageenan-induced paw edema at 100 mg/kg, po administered 30 mins prior to challenge measured after 3 hrs relative to untreated control; assay type: functional; summary of the method: as §1
[4] = system: Rattus norvegicus; experiment: Antiinflammatory activity in albino rat assessed as inhibition of carrageenan-induced paw edema at 100 mg/kg, po administered 30 mins prior to challenge measured after 4 hrs relative to untreated control; assay type: functional; summary of the method: as §1
[5] = system: Rattus norvegicus; experiment: Antiinflammatory activity in albino rat assessed as inhibition of carrageenan-induced paw edema at 100 mg/kg, po administered 30 mins prior to challenge measured after 5 hrs relative to untreated control; assay type: functional; summary of the method: as §1
[6] = system: Rattus norvegicus; experiment: Gastric toxicity in albino rat assessed as ulcer index at 100 mg/kg, po after 5 hrs; assay type: organism-based; parameters: dose 100 mg/kg, route oral; settings: in vivo
Summary of the method: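 Rats dosed orally at 100 mg/kg in 0.5% CMC (n = 4). Stomach lesions counted and graded by area: level I <1 mm², II 1–3 mm², III >3 mm². Ulcer index = 1×(level I count) + 2×(level II) + 3×(level III). Mean ± SEM; one-way ANOVA versus control.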

[7] = system: Rattus norvegicus; experiment: Gastric toxicity in albino rat assessed as loss of mucosal membrane at the area of ulceration at 100 mg/kg, po after 5 hrs by hematoxylin and eosin staining; assay type: organism-based; parameters: dose 100 mg/kg, route oral; settings: in vivo
Summary of the method: (§2)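 Stomach sections from control and treated rats were dewaxed and hydrated through graded alcohols. They were stained with haematoxylin 5–7 min, differentiated 5–10 s in 1% HCl in 70% alcohol, then stained with 1% eosin for 10 min. Mucosa of the fundic stomach was examined by light microscopy.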

[8] = system: Rattus norvegicus; experiment: Gastric toxicity in albino rat assessed as change in gastric mucosa structure at 100 mg/kg, po after 5 hrs by hematoxylin and eosin staining; assay type: organism-based; parameters: dose 100 mg/kg, route oral; settings: in vivo; summary of the method: as §2
[9] = system: Rattus norvegicus; experiment: Gastric toxicity in albino rat assessed as loss of glandular structure morphology at 100 mg/kg, po after 5 hrs by hematoxylin and eosin staining; assay type: organism-based; parameters: dose 100 mg/kg, route oral; settings: in vivo; summary of the method: as §2
[10] = system: Rattus norvegicus; experiment: Gastric toxicity in albino rat assessed as capillary inflammatory cells appearance at 100 mg/kg, po after 5 hrs by hematoxylin and eosin staining; assay type: organism-based; parameters: dose 100 mg/kg, route oral; settings: in vivo; summary of the method: as §2
[11] = system: Rattus norvegicus; experiment: Gastric toxicity in albino rat assessed as edema at 100 mg/kg, po after 5 hrs by hematoxylin and eosin staining; assay type: organism-based; parameters: dose 100 mg/kg, route oral; settings: in vivo; summary of the method: as §2
[12] = system: Rattus norvegicus; experiment: Gastric toxicity in albino rat assessed as capillary dilation in lamina propia below fundic gland at 100 mg/kg, po after 5 hrs by hematoxylin and eosin staining; assay type: organism-based; parameters: dose 100 mg/kg, route oral; settings: in vivo; summary of the method: as §2

| SMILES | inhibition in vivo at 100 mg/kg [1] [%] | inhibition in vivo at 100 mg/kg [2] [%] | inhibition in vivo at 100 mg/kg [3] [%] | inhibition in vivo at 100 mg/kg [4] [%] | inhibition in vivo at 100 mg/kg [5] [%] | UI [6] | Activity [7] | Activity [8] | Activity [9] | Activity [10] | Activity [11] | Activity [12] |
| --- | --- | --- | --- | --- | --- | --- | --- | --- | --- | --- | --- | --- |
| O=C(CBr)Nc1ccc(C(=O)/C=C/c2ccc(Cl)cc2)cc1 | 44 | 52 | 59 | 59 | 54 | 21.4 | Toxic | Toxic | Toxic | – | – | – |
| CC(=O)c1ccc(OCC(=O)Nc2ccc(C(=O)/C=C/c3ccc4c(c3)OCO4)cc2)cc1 | 37 | 43 | 57 | 53 | 50 | 11.2 | – | – | – | Toxic | Toxic | Toxic |
